Results from ChEMBL document CHEMBL3813647, “Discovery of an Orally Active and Liver-Targeted Prodrug of 5-Fluoro-2'-Deoxyuridine for the Treatment of Hepatocellular Carcinoma” (J Med Chem, 2016).

Tests used:
[1] = Cytotoxicity against human SMMC7721 cells assessed as reduction in cell viability after 72 hrs by MTT assay; format: functional, cell-based; conditions: SMMC-7721, 72 h
Method in brief: (§1)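 Cells in RPMI-1640 with 10% FBS, seeded at 4 × 10³ per well and attached for 24 h. Compound (DMSO ≤0.5% final) added for 72 h at 37 °C, 5% CO2. Viability read by MTT. IC50 set against 0.5% DMSO-treated cells taken as 100% viable. Mean of two independent experiments, each run in triplicate.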

[2] = test system: Liver; assay: Drug metabolism in phenobarbital/beta-napthoflavone treated Sprague-Dawley rat liver S9 fraction assessed as prodrug activation at 50 uM preincubated for 5 mins followed by NADPH addition measured up to 60 mins by HPLC-MS/MS analysis; format: ADME, subcellular; conditions: s9, 1 h
Method in brief: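 S9 prepared from livers of Sprague-Dawley rats dosed i.g. with phenobarbital/β-naphthoflavone for 3 days. Incubation: 100 mM KH2PO4 pH 7.4, 5 mg/mL S9, compound at 50 μM, 5 min preincubation at 37 °C, then 2 mM NADPH. Samples at 0–60 min, MeOH extraction, FdUMP (m/z 325→129) measured by HPLC-MS/MS. Triplicate.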

[3] = Half life in rat plasma by HPLC analysis; format: ADME, cell-free
Method in brief: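 Rat plasma, 37 °C. Compound added from a 2.5 mM stock, sampled at 0–24 h, quenched with MeOH. Analyzed by HPLC-UV at 267 nm (C8 column, MeOH:H2O 68:32). Triplicate samples.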

[4] = Cytotoxicity against human LO2 cells assessed as reduction in cell viability after 72 hrs by MTT assay; format: cell-based; conditions: L02, 72 h; method in brief: as §1
[5] = Half life in human plasma by HPLC-MS/MS analysis; format: ADME, cell-free
Method in brief: (§2)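 Compound at 1 μg/mL final in dog or human plasma, 37 °C. Sampled at 0–24 h and quenched with ice-cold MeOH containing internal standard. Parent measured by LC-MS/MS in ESI negative mode; t1/2 calculated from percent remaining versus 0 h.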

[6] = Half life in dog plasma by HPLC-MS/MS analysis; format: ADME, cell-free, Canis lupus familiaris; method in brief: as §2
[7] = test system: Mus musculus; assay: Toxicity in KM mouse implanted with mouse H22 cells assessed as body weight level at 60 mg/kg administered daily through oral gavage after 8 days (reference value: 22.1 +/- 0.8g); format: organism-based; conditions: in vivo, 192 h
[8] = test system: H22; assay: Antitumor activity against mouse H22 cells implanted in KM mouse assessed as tumor growth inhibition at 60 mg/kg administered daily through oral gavage after 8 days; format: functional; conditions: 192 h
Method in brief: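 Syngeneic H22 hepatoma: 2 × 10⁶ cells injected s.c. in the axilla (0.9% saline) of female KM mice, n = 10 per group. From day 2, daily oral gavage for 8 days. Test agent given in 35% PEG400; sorafenib suspended in 0.5% CMC-Na. Tumor weight taken on day 8; inhibition rate calculated versus the vehicle group.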

[9] = Ratio of FdUMP AUC (infinity) in Sprague-Dawley rat liver to FDUR AUC (infinity) in Sprague-Dawley rat plasma at 49.87 mg/kg administered through oral gavage; format: ADME, organism-based; conditions: in vivo
Method in brief: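 Male Sprague-Dawley rats (220 20 g), single gavage of 0.096 mmol/kg prodrug in 20% hydroxypropyl-β-cyclodextrin. Blood by cardiac puncture under isoflurane and liver at 0.25–24 h, n = 3 per time point. Liver freeze-clamped and homogenized in 20 mM EDTA-K2/70% MeOH. FdUMP (liver) and FDUR (plasma) by HPLC-MS/MS, negative ESI. Index = AUC(inf) liver FdUMP / AUC(inf) plasma FDUR.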

[10] = test system: Plasma; assay: Cmax in Sprague-Dawley rat plasma assessed as FDUR formation at 49.87 mg/kg administered through oral gavage measured up to 24 hrs by HPLC-MS/MS analysis; format: ADME, organism-based; design: dose 49.87 mg/kg, route oral; conditions: in vivo
Method in brief: (§3)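 Male Sprague-Dawley rats (220 ± 20 g), single gavage of 0.096 mmol/kg. FDUR was dosed in H2O; the prodrugs were dosed in 20% hydroxypropyl-β-cyclodextrin. n = 3 per time point, sampled at 0.25–24 h. Plasma (EDTA-K2, cardiac puncture) and freeze-clamped liver were homogenized in 20 mM EDTA-K2/70% MeOH. Analytes measured by HPLC-MS/MS in ESI negative mode.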

[11] = test system: Liver; assay: AUC (infinity) in Sprague-Dawley rat liver assessed as FDUR formation at 49.87 mg/kg administered through oral gavage measured up to 24 hrs by HPLC-MS/MS analysis; format: ADME, organism-based; design: dose 49.87 mg/kg, route oral, time infinity; conditions: in vivo; method in brief: as §3
[12] = test system: Plasma; assay: Cmax in Sprague-Dawley rat plasma assessed as 5-FU formation at 49.87 mg/kg administered through oral gavage measured up to 24 hrs by HPLC-MS/MS analysis; format: ADME, organism-based; design: dose 49.87 mg/kg, route oral; conditions: in vivo; method in brief: as §3
[13] = test system: Liver; assay: Cmax in Sprague-Dawley rat liver assessed as FdUMP formation at 49.87 mg/kg administered through oral gavage measured up to 24 hrs by HPLC-MS/MS analysis; format: ADME, organism-based; design: dose 49.87 mg/kg, route oral; conditions: in vivo; method in brief: as §3
[14] = test system: Liver; assay: AUC (infinity) in Sprague-Dawley rat liver assessed as FdUMP formation at 49.87 mg/kg administered through oral gavage measured up to 24 hrs by HPLC-MS/MS analysis; format: ADME, organism-based; design: dose 49.87 mg/kg, time infinity, route oral; conditions: in vivo; method in brief: as §3
[15] = test system: Plasma; assay: AUC (infinity) in Sprague-Dawley rat plasma assessed as FDUR formation at 49.87 mg/kg administered through oral gavage measured up to 24 hrs by HPLC-MS/MS analysis; format: ADME, organism-based; design: dose 49.87 mg/kg, route oral, time infinity; conditions: in vivo; method in brief: as §3
[16] = test system: Liver; assay: Cmax in Sprague-Dawley rat liver assessed as FDUR formation at 49.87 mg/kg administered through oral gavage measured up to 24 hrs by HPLC-MS/MS analysis; format: ADME, organism-based; design: dose 49.87 mg/kg, route oral; conditions: in vivo; method in brief: as §3
[17] = test system: Liver; assay: Drug uptake in Sprague-Dawley rat liver S9 fraction treated with (S)-Isopropyl 2-(((R)-(((2R,3S,5R)-5-(5-fluoro-2,4-dioxo 3,4-dihydropyrimidin-1(2H)-yl)-3-hydroxytetrahydrofuran-2-yl)methoxy)((2-methylbenzyl)oxy)phosphoryl)amino)propanoate at 20 ug/mL preincubated for 5 mins followed by NADPH addition measured at 20 mins by HPLC-MS/MS analysis; format: ADME, subcellular; conditions: s9, 20 min
Method in brief: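 Rat liver S9 (10 mg/mL) incubated with compound at 20 μg/mL. Parent, intermediate A and FdUMP followed over time by HPLC-MS/MS. Negative control run without NADPH.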

## O=c1[nH]c(=O)n([C@H]2C[C@H](O)[C@@H](COP(=O)(NCc3ccccc3)OCc3cccc(Cl)c3)O2)cc1F (stereo not given in full)
[1]
  IC50: 206 µM
[2]
  Drug metabolism: 22.6 nmol/min/mg
[3]
  half-life: > 24 h

## O=c1[nH]c(=O)n([C@H]2C[C@H](O)[C@@H](COP(=O)(NCc3ccccc3)OCc3ccccc3Cl)O2)cc1F (stereo not given in full)
[1]
  IC50: 132 µM
[2]
  Drug metabolism: 29.2 nmol/min/mg
[3]
  half-life: > 24 h

## Cc1ccccc1COP(=O)(N[C@@H](C)C(=O)OC(C)C)OC[C@H]1O[C@@H](n2cc(F)c(=O)[nH]c2=O)C[C@@H]1O (stereo not given in full)
[1]
  IC50: 276 µM
[4]
  IC50: 333 µM
[3]
  half-life: < 0.083 h
[5]
  half-life: > 24 h
[6]
  half-life: > 24 h

## COc1ccccc1COP(=O)(NCc1ccccc1)OC[C@H]1O[C@@H](n2cc(F)c(=O)[nH]c2=O)C[C@@H]1O (stereo not given in full)
[1]
  IC50: 6.8 µM
[2]
  Drug metabolism: 238.9 nmol/min/mg
[3]
  half-life: 3.4 h

## CNC(=O)c1cc(Oc2ccc(NC(=O)Nc3ccc(Cl)c(C(F)(F)F)c3)cc2)ccn1 [SORAFENIB]
[7]
  Activity: 26.4 g
[8]
  inhibition in vivo at 60 mg/kg: 50.8%

## O=c1[nH]c(=O)n([C@H]2C[C@H](O)[C@@H](COP(=O)(NCc3ccccc3)OCc3ccccc3)O2)cc1F (stereo not given in full)
[1]
  IC50: 365 µM
[2]
  Drug metabolism: 17.4 nmol/min/mg
[3]
  half-life: > 24 h

## O=c1[nH]c(=O)n([C@H]2C[C@H](O)[C@@H](COP(=O)(NCc3ccccc3)OCc3ccc(Cl)cc3)O2)cc1F (stereo not given in full)
[1]
  IC50: 133 µM
[2]
  Drug metabolism: 25.6 nmol/min/mg
[3]
  half-life: > 24 h

## O=c1[nH]c(=O)n([C@H]2C[C@H](O)[C@@H](COP(=O)(NCc3ccccc3)OCc3ccccc3[N+](=O)[O-])O2)cc1F (stereo not given in full)
[1]
  IC50: > 500 µM
[2]
  Drug metabolism: 44.7 nmol/min/mg
[3]
  half-life: > 24 h

## Cc1ccc(COP(=O)(NCc2ccccc2)OC[C@H]2O[C@@H](n3cc(F)c(=O)[nH]c3=O)C[C@@H]2O)cc1 (stereo not given in full)
[1]
  IC50: 31.7 µM
[2]
  Drug metabolism: 53.5 nmol/min/mg
[3]
  half-life: > 24 h

## O=c1[nH]c(=O)n([C@H]2C[C@H](O)[C@@H](COP(=O)(NCc3ccccc3)OCc3cccc(F)c3)O2)cc1F (stereo not given in full)
[1]
  IC50: 241 µM
[2]
  Drug metabolism: 12.5 nmol/min/mg
[3]
  half-life: > 24 h

## O=c1[nH]c(=O)n([C@H]2C[C@H](O)[C@@H](COP(=O)(NCc3ccccc3)OCc3ccccc3F)O2)cc1F (stereo not given in full)
[1]
  IC50: 155 µM
[2]
  Drug metabolism: 34.7 nmol/min/mg
[3]
  half-life: > 24 h

## O=c1[nH]c(=O)n([C@H]2C[C@H](O)[C@@H](COP(=O)(NCc3ccccc3)OCc3ccc(Br)cc3)O2)cc1F (stereo not given in full)
[1]
  IC50: 107 µM
[2]
  Drug metabolism: 39.1 nmol/min/mg
[3]
  half-life: > 24 h

## O=c1[nH]c(=O)n([C@H]2C[C@H](O)[C@@H](COP(=O)(NCc3ccccc3)OCc3ccccc3Br)O2)cc1F (stereo not given in full)
[1]
  IC50: 151 µM
[2]
  Drug metabolism: 49.6 nmol/min/mg
[3]
  half-life: > 24 h

## Cc1ccccc1COP(=O)(NCc1ccccc1)OC[C@H]1O[C@@H](n2cc(F)c(=O)[nH]c2=O)C[C@@H]1O (stereo not given in full)
[9]
  Ratio AUC: < 3.8
[10]
  Cmax: 0.04 µg/mL
[1]
  IC50: 18.6 µM
[11]
  AUC: 838 ng·h/g
[12]
  Cmax: 0.014 µg/mL
[2]
  Drug metabolism: 58.4 nmol/min/mg
[3]
  half-life: > 24 h
[13]
  Cmax: 55 ng/g
[14]
  AUC: < 155 ng·h/g
[15]
  AUC: 0.041 µg·h/mL
[16]
  Cmax: 50 ng/g

## O=c1[nH]c(=O)n([C@H]2C[C@H](O)[C@@H](COP(=O)(O)O)O2)cc1F [5-FLUORODEOXYURIDYLATE]
[17]
  Drug uptake: metabolite_detected

## O=c1[nH]c(=O)n([C@H]2C[C@H](O)[C@@H](COP(=O)(NCc3ccccc3)OCc3cccc(Br)c3)O2)cc1F (stereo not given in full)
[1]
  IC50: 225 µM
[2]
  Drug metabolism: 32.8 nmol/min/mg
[3]
  half-life: > 24 h

## COc1cccc(COP(=O)(NCc2ccccc2)OC[C@H]2O[C@@H](n3cc(F)c(=O)[nH]c3=O)C[C@@H]2O)c1 (stereo not given in full)
[1]
  IC50: 386 µM
[2]
  Drug metabolism: 118.7 nmol/min/mg
[3]
  half-life: > 24 h

## Cc1cccc(COP(=O)(NCc2ccccc2)OC[C@H]2O[C@@H](n3cc(F)c(=O)[nH]c3=O)C[C@@H]2O)c1 (stereo not given in full)
[1]
  IC50: 139 µM
[2]
  Drug metabolism: 49.4 nmol/min/mg
[3]
  half-life: > 24 h

## Cc1ccccc1CO[P@](=O)(N[C@@H](C)C(=O)O)OC[C@H]1O[C@@H](n2cc(F)c(=O)[nH]c2=O)C[C@@H]1O
[17]
  Drug uptake: metabolite_detected

## O=c1[nH]c(=O)n([C@H]2C[C@H](O)[C@@H](COP(=O)(NCc3ccccc3)OCc3ccc([N+](=O)[O-])cc3)O2)cc1F (stereo not given in full)
[1]
  IC50: > 1000 µM
[2]
  Drug metabolism: 40 nmol/min/mg
[3]
  half-life: > 24 h

## O=c1[nH]c(=O)n([C@H]2C[C@H](O)[C@@H](COP(=O)(NCc3ccccc3)OCc3ccc(F)cc3)O2)cc1F (stereo not given in full)
[1]
  IC50: 150 µM
[2]
  Drug metabolism: 26.3 nmol/min/mg
[3]
  half-life: > 24 h

## O=c1[nH]c(=O)n([C@H]2C[C@H](O)[C@@H](COP(=O)(NCc3ccccc3)OCc3cccc([N+](=O)[O-])c3)O2)cc1F (stereo not given in full)
[2]
  Drug metabolism: 14.9 nmol/min/mg
[3]
  half-life: > 24 h
